{
  "source": "ChEMBL document CHEMBL1137500",
  "about": "“Inhibitors of type III secretion in Yersinia: design, synthesis and multivariate QSAR of 2-arylsulfonylamino-benzanilides” (Bioorg Med Chem, 2007)",
  "note": "Calls of active or inactive are those of the source. No cut-off for these calls is given here.",
  "data": [
    {"tested_on": "Yersinia pseudotuberculosis", "assay": "Effect on T3S in Yersinia pseudotuberculosis 3 pIB29 assessed as inhibition of light emission at 100 uM by luciferase reporter gene assay", "in_short": "(§1)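 Strain YPIII-pIB29 (yopE-luxAB transcriptional fusion, lacking YopH), grown overnight at ambient temperature in BHI with 5 mM EGTA and 20 mM MgCl2 to deplete calcium, then adjusted to OD600 0.15-0.25. Compounds in DMSO (≤1% final) at 100, 50, 20 or 10 µM final, in triplicate. Plates shaken 1 h at ambient temperature, then 2 h at 37 °C. Decanal added within 30 min and luminescence read at once. Result is % inhibition of light versus control.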", "units": {"inhibition": "%"}, "values": [
      {"smiles": "O=C(Nc1ccc(Cl)c(Cl)c1)c1ccc(Cl)cc1NS(=O)(=O)c1cccc2nsnc12", "inhibition": 68},
      {"smiles": "O=C(Nc1ccccc1)c1cc(Cl)ccc1NS(=O)(=O)c1cccc2nsnc12", "inhibition": 20},
      {"smiles": "O=C(Nc1ccc(F)cc1)c1cc(Cl)ccc1NS(=O)(=O)c1cc(Cl)cc(Cl)c1O", "inhibition": 88},
      {"smiles": "O=C(Nc1ccc2cccnc2c1)c1cc(Cl)ccc1NS(=O)(=O)c1ccc(Cl)c(Cl)c1", "inhibition": 52},
      {"smiles": "O=C(Nc1ccc(Cl)c(Cl)c1)c1ccccc1NS(=O)(=O)c1cccc2nsnc12", "inhibition": 13},
      {"smiles": "COc1ccc(NC(=O)c2ccc(Cl)cc2NS(=O)(=O)c2cccc(F)c2)cc1", "inhibition": 51},
      {"smiles": "O=C(Nc1ccc(F)c(F)c1)c1cc(F)c(F)cc1NS(=O)(=O)c1cccc([N+](=O)[O-])c1", "inhibition": 49},
      {"smiles": "O=C(Nc1ccc(Cl)c(Cl)c1)c1cc(Cl)ccc1NS(=O)(=O)c1ccccc1", "inhibition": 70},
      {"smiles": "O=C(Nc1cccc(Cl)c1)c1cc(Cl)ccc1NS(=O)(=O)c1cccc2nsnc12", "inhibition": 55},
      {"smiles": "Cc1ccc(S(=O)(=O)Nc2cc(F)c(F)cc2C(=O)Nc2ccc(Cl)c(Cl)c2)cc1", "inhibition": 2},
      {"smiles": "O=C(Nc1ccc2cccnc2c1)c1cc(Cl)ccc1NS(=O)(=O)c1ccccc1", "inhibition": 10},
      {"smiles": "O=C(Nc1ccc(F)c(F)c1)c1ccc(Cl)cc1NS(=O)(=O)c1cccc2nsnc12", "inhibition": 63}
    ]},
    {"tested_on": "Yersinia pseudotuberculosis", "assay": "Growth inhibition of Yersinia pseudotuberculosis", "assay_type": "functional, organism-based", "in_short": "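Wild-type YPIII-pIB102 diluted to OD600 0.05-0.1 in BHI with 2.5 mM CaCl2. Grown at 37 °C with shaking, with compound at 10, 20, 50 or 100 µM. Absorbance read at 600 nm periodically, or at 595 nm hourly, over six hours and compared with the control growth curve.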", "values": [
      {"smiles": "O=C(Nc1ccc(F)cc1)c1ccc(Cl)cc1NS(=O)(=O)c1ccc(Cl)c(Cl)c1", "Activity": "inactive"},
      {"smiles": "O=C(Nc1ccc(Cl)c(Cl)c1)c1ccc(Cl)cc1NS(=O)(=O)c1cccc2nsnc12", "Activity": "inactive"},
      {"smiles": "O=C(Nc1ccccc1)c1cc(Cl)ccc1NS(=O)(=O)c1cccc2nsnc12", "Activity": "inactive"},
      {"smiles": "O=C(Nc1ccc(F)cc1)c1cc(Cl)ccc1NS(=O)(=O)c1cc(Cl)cc(Cl)c1O", "Activity": "inactive"},
      {"smiles": "O=C(Nc1ccc2cccnc2c1)c1cc(Cl)ccc1NS(=O)(=O)c1ccc(Cl)c(Cl)c1", "Activity": "inactive"},
      {"smiles": "O=C(Nc1ccc(Cl)c(Cl)c1)c1ccccc1NS(=O)(=O)c1cccc2nsnc12", "Activity": "inactive"},
      {"smiles": "COc1ccc(NC(=O)c2ccc(Cl)cc2NS(=O)(=O)c2cccc(F)c2)cc1", "Activity": "inactive"},
      {"smiles": "O=C(Nc1ccc(F)c(F)c1)c1cc(F)c(F)cc1NS(=O)(=O)c1cccc([N+](=O)[O-])c1", "Activity": "inactive"},
      {"smiles": "O=C(Nc1ccc(Cl)c(Cl)c1)c1cc(Cl)ccc1NS(=O)(=O)c1ccccc1", "Activity": "inactive"},
      {"smiles": "O=C(Nc1cccc(Cl)c1)c1cc(Cl)ccc1NS(=O)(=O)c1cccc2nsnc12", "Activity": "inactive"},
      {"smiles": "O=C(Nc1ccc(F)c(Cl)c1)c1cc(Cl)ccc1NS(=O)(=O)c1ccc(Cl)c(Cl)c1", "Activity": "inactive"},
      {"smiles": "Cc1ccc(S(=O)(=O)Nc2cc(F)c(F)cc2C(=O)Nc2ccc(Cl)c(Cl)c2)cc1", "Activity": "inactive"},
      {"smiles": "O=C(Nc1ccc2cccnc2c1)c1cc(Cl)ccc1NS(=O)(=O)c1ccccc1", "Activity": "inactive"},
      {"smiles": "O=C(Nc1ccc(F)c(F)c1)c1ccc(Cl)cc1NS(=O)(=O)c1cccc2nsnc12", "Activity": "inactive"}
    ]},
    {"tested_on": "Yersinia pseudotuberculosis", "assay": "Effect on T3S in Yersinia pseudotuberculosis 3 pIB29 assessed as inhibition of light emission at 20 uM by luciferase reporter gene assay", "in_short": "as §1", "units": {"inhibition": "%"}, "values": [
      {"smiles": "O=C(Nc1ccc(Cl)c(Cl)c1)c1ccc(Cl)cc1NS(=O)(=O)c1cccc2nsnc12", "inhibition": 61},
      {"smiles": "O=C(Nc1ccccc1)c1cc(Cl)ccc1NS(=O)(=O)c1cccc2nsnc12", "inhibition": 1},
      {"smiles": "O=C(Nc1ccc(F)cc1)c1cc(Cl)ccc1NS(=O)(=O)c1cc(Cl)cc(Cl)c1O", "inhibition": 43},
      {"smiles": "O=C(Nc1ccc2cccnc2c1)c1cc(Cl)ccc1NS(=O)(=O)c1ccc(Cl)c(Cl)c1", "inhibition": 51},
      {"smiles": "O=C(Nc1ccc(Cl)c(Cl)c1)c1ccccc1NS(=O)(=O)c1cccc2nsnc12", "inhibition": 10},
      {"smiles": "COc1ccc(NC(=O)c2ccc(Cl)cc2NS(=O)(=O)c2cccc(F)c2)cc1", "inhibition": 9},
      {"smiles": "O=C(Nc1ccc(F)c(F)c1)c1cc(F)c(F)cc1NS(=O)(=O)c1cccc([N+](=O)[O-])c1", "inhibition": 2},
      {"smiles": "O=C(Nc1ccc(Cl)c(Cl)c1)c1cc(Cl)ccc1NS(=O)(=O)c1ccccc1", "inhibition": 70},
      {"smiles": "O=C(Nc1cccc(Cl)c1)c1cc(Cl)ccc1NS(=O)(=O)c1cccc2nsnc12", "inhibition": 13},
      {"smiles": "Cc1ccc(S(=O)(=O)Nc2cc(F)c(F)cc2C(=O)Nc2ccc(Cl)c(Cl)c2)cc1", "inhibition": 9},
      {"smiles": "O=C(Nc1ccc2cccnc2c1)c1cc(Cl)ccc1NS(=O)(=O)c1ccccc1", "inhibition": 2},
      {"smiles": "O=C(Nc1ccc(F)c(F)c1)c1ccc(Cl)cc1NS(=O)(=O)c1cccc2nsnc12", "inhibition": 17}
    ]},
    {"tested_on": "Yersinia pseudotuberculosis", "assay": "Effect on T3S in Yersinia pseudotuberculosis 3 pIB29 assessed as inhibition of light emission at 50 uM by luciferase reporter gene assay", "in_short": "as §1", "units": {"inhibition": "%"}, "values": [
      {"smiles": "O=C(Nc1ccc(Cl)c(Cl)c1)c1ccc(Cl)cc1NS(=O)(=O)c1cccc2nsnc12", "inhibition": 71},
      {"smiles": "O=C(Nc1ccccc1)c1cc(Cl)ccc1NS(=O)(=O)c1cccc2nsnc12", "inhibition": 9},
      {"smiles": "O=C(Nc1ccc(F)cc1)c1cc(Cl)ccc1NS(=O)(=O)c1cc(Cl)cc(Cl)c1O", "inhibition": 79},
      {"smiles": "O=C(Nc1ccc2cccnc2c1)c1cc(Cl)ccc1NS(=O)(=O)c1ccc(Cl)c(Cl)c1", "inhibition": 59},
      {"smiles": "O=C(Nc1ccc(Cl)c(Cl)c1)c1ccccc1NS(=O)(=O)c1cccc2nsnc12", "inhibition": 11},
      {"smiles": "COc1ccc(NC(=O)c2ccc(Cl)cc2NS(=O)(=O)c2cccc(F)c2)cc1", "inhibition": 32},
      {"smiles": "O=C(Nc1ccc(F)c(F)c1)c1cc(F)c(F)cc1NS(=O)(=O)c1cccc([N+](=O)[O-])c1", "inhibition": 23},
      {"smiles": "O=C(Nc1ccc(Cl)c(Cl)c1)c1cc(Cl)ccc1NS(=O)(=O)c1ccccc1", "inhibition": 73},
      {"smiles": "O=C(Nc1cccc(Cl)c1)c1cc(Cl)ccc1NS(=O)(=O)c1cccc2nsnc12", "inhibition": 47},
      {"smiles": "Cc1ccc(S(=O)(=O)Nc2cc(F)c(F)cc2C(=O)Nc2ccc(Cl)c(Cl)c2)cc1", "inhibition": 1},
      {"smiles": "O=C(Nc1ccc2cccnc2c1)c1cc(Cl)ccc1NS(=O)(=O)c1ccccc1", "inhibition": 7},
      {"smiles": "O=C(Nc1ccc(F)c(F)c1)c1ccc(Cl)cc1NS(=O)(=O)c1cccc2nsnc12", "inhibition": 50}
    ]},
    {"tested_on": "Yersinia pseudotuberculosis", "assay": "Effect on T3S in Yersinia pseudotuberculosis 3 pIB29 assessed as inhibition of light emission at 10 uM by luciferase reporter gene assay", "in_short": "as §1", "units": {"inhibition": "%"}, "values": [
      {"smiles": "O=C(Nc1ccc(Cl)c(Cl)c1)c1ccc(Cl)cc1NS(=O)(=O)c1cccc2nsnc12", "inhibition": 35},
      {"smiles": "O=C(Nc1ccccc1)c1cc(Cl)ccc1NS(=O)(=O)c1cccc2nsnc12", "inhibition": -2},
      {"smiles": "O=C(Nc1ccc(F)cc1)c1cc(Cl)ccc1NS(=O)(=O)c1cc(Cl)cc(Cl)c1O", "inhibition": 13},
      {"smiles": "O=C(Nc1ccc2cccnc2c1)c1cc(Cl)ccc1NS(=O)(=O)c1ccc(Cl)c(Cl)c1", "inhibition": 18},
      {"smiles": "O=C(Nc1ccc(Cl)c(Cl)c1)c1ccccc1NS(=O)(=O)c1cccc2nsnc12", "inhibition": 5},
      {"smiles": "COc1ccc(NC(=O)c2ccc(Cl)cc2NS(=O)(=O)c2cccc(F)c2)cc1", "inhibition": 5},
      {"smiles": "O=C(Nc1ccc(F)c(F)c1)c1cc(F)c(F)cc1NS(=O)(=O)c1cccc([N+](=O)[O-])c1", "inhibition": -2},
      {"smiles": "O=C(Nc1ccc(Cl)c(Cl)c1)c1cc(Cl)ccc1NS(=O)(=O)c1ccccc1", "inhibition": 58},
      {"smiles": "O=C(Nc1cccc(Cl)c1)c1cc(Cl)ccc1NS(=O)(=O)c1cccc2nsnc12", "inhibition": 3},
      {"smiles": "Cc1ccc(S(=O)(=O)Nc2cc(F)c(F)cc2C(=O)Nc2ccc(Cl)c(Cl)c2)cc1", "inhibition": 57},
      {"smiles": "O=C(Nc1ccc2cccnc2c1)c1cc(Cl)ccc1NS(=O)(=O)c1ccccc1", "inhibition": 0},
      {"smiles": "O=C(Nc1ccc(F)c(F)c1)c1ccc(Cl)cc1NS(=O)(=O)c1cccc2nsnc12", "inhibition": 9}
    ]}
  ]
}
